# Published values collected from several papers.
# Effect on: metabolic stability
# Host: human
SMILES,sample,concentration,time,pH,quantity,result
CC(C)C[C@H](NC(=O)[C@@H]1COCCCCCC(=O)NCC(=O)N2CCC[C@H]2C(=O)N1)C(=O)[C@@]1(C)CO1,liver microsomes,2 µM,1 h,,scaled CLint,22.5 mL/min/kg
O=C(O)Cc1ccccc1Nc1c(Cl)cccc1Cl,liver microsomes,,,,scaled CLint,174 mL/min/kg
CCN(CCN)c1ccc(Nc2cc(NC3CC3)n3ncc(C#N)c3n2)cc1-n1cnnc1,liver microsomes,,,,scaled CLint,< 6.8 mL/min/kg
O=c1ccc2ccc(O)cc2o1,hepatocytes,1 µM,,,hepatocyte CLint,56 µL/min/10⁶ cells
C[C@]1(C(=O)[C@H](Cc2ccccc2)NC(=O)[C@@H]2COCCCCCC(=O)N3C[C@H](F)C[C@H]3C(=O)N2)CO1,liver microsomes,2 µM,1 h,,scaled CLint,93.1 mL/min/kg
CCC(CC)COC(=O)[C@H](C)N[P@@](=O)(OC[C@@H]1C[C@@H](O)[C@H](n2cnc3c(N)ncnc32)O1)Oc1ccccc1,liver microsomes,1 µM,,,microsomal CLint,2610 µL/min/mg
CC[N+]1(C)CCN(c2ccc(NC(=O)c3cccc(C)n3)cc2)CC1,liver microsomes,,,,microsomal CLint,< 3 µL/min/mg
Cn1nc2c(=O)n(C3CC3)cnc2c1[C@](O)(c1cnc(C(F)(F)F)c(Cl)c1)C(F)(F)F,hepatocytes,0.5 µM,,pH 7.4,hepatocyte CLint,0.5 µL/min/10⁶ cells
COc1ccc([C@@H]2Sc3ccccc3N(CCN(C)C)C(=O)[C@@H]2OC(C)=O)cc1,liver microsomes,,,,microsomal CLint,26 µL/min/mg
CCn1ccc2c([C@](O)(c3cnc(C(F)(F)F)c(Cl)c3)C3CC3)n(C)nc2c1=O,liver microsomes,0.5 µM,,pH 7.4,microsomal CLint,< 3 µL/min/mg
CC(C)C[C@H](NC(=O)[C@@H]1COCCCCCC(=O)N2CC(F)(F)C[C@H]2C(=O)N1)C(=O)[C@@]1(C)CO1,liver microsomes,2 µM,1 h,,scaled CLint,57.6 mL/min/kg
CCn1cnc2c([C@@](O)(CC)c3ccc(C(F)(F)F)nc3)n(C)nc2c1=O,liver microsomes,0.5 µM,,pH 7.4,microsomal CLint,< 3 µL/min/mg
Nc1ncnc2c1ncn2[C@@H]1O[C@H](CO)C[C@H]1O,liver microsomes,1 µM,,,microsomal CLint,142 µL/min/mg
Cn1nc2c(=O)n(C3CC3)nc(C3CC3)c2c1Cc1ccc(C(F)(F)F)c(F)c1,liver microsomes,0.5 µM,,pH 7.4,microsomal CLint,4.6 µL/min/mg
CCC(CC)COC(=O)[C@H](C)N[P@](=O)(OC[C@@H]1C[C@@H](O)[C@H](n2cnc3c(N)nc(F)nc32)O1)Oc1ccccc1,liver microsomes,1 µM,,,microsomal CLint,1230 µL/min/mg
O=C(O)Cc1ccccc1Nc1c(Cl)cccc1Cl,hepatocytes,0.5 µM,,pH 7.4,hepatocyte CLint,98.2 µL/min/10⁶ cells
CC(C)C[C@H](NC(=O)[C@@H]1COCCCCCC(=O)N2C[C@H](F)C[C@H]2C(=O)N1)C(=O)[C@@]1(C)CO1,liver microsomes,2 µM,1 h,,scaled CLint,32.4 mL/min/kg
CCn1cc(C)c2c(C(O)c3ccc(Cl)c(F)c3)n(C)nc2c1=O (stereo not shown),liver microsomes,0.5 µM,,pH 7.4,microsomal CLint,23 µL/min/mg
O=c1ccc2ccc(O)cc2o1,liver microsomes,,,,scaled CLint,939 mL/min/kg
